The results in this text go back to ChEMBL document CHEMBL4152258, “Identification of chalcone-based antileishmanial agents targeting trypanothione reductase” (Eur J Med Chem, 2018).

Activity calls are given as the source filed them. No cut-off for these calls is given here.

As a reminder, the CC50 is the concentration that lowers cell viability or growth by half. By IC50 is commonly meant the point on the concentration scale where inhibition reaches its midpoint. As usually defined, the Kd is the equilibrium constant for the complex coming apart.

A short description of data set [1]: Cytotoxicity against human THP1 cells after 72 hrs by Alamar blue assay. The following applies: THP-1 cells. Format: cell-based. An outline of the steps: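 THP-1 cells were seeded at 10^5 cells/mL in RPMI-1640 with 10% FBS and adhered with 0.1 µM PMA, then exposed to compounds for 72 h at 37 °C, 5% CO2. AlamarBlue was added for 24 h at 37 °C, with absorbance read at 550 and 630 nm. Duplicates. CC50/72h determined.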
(In general: The colour change of resazurin is a common sign of viable cells or microbes.)

The nature of data set [2]: Cytotoxicity against African green monkey Vero cells after 72 hrs by Alamar blue assay. Format: cell-based. The settings on record: chlorocebus sabaeus. An outline of the steps:
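Vero cells were seeded at 10^5/mL in MEM with 10% FBS and exposed to compounds up to 600 µM for 72 h at 37 °C, 5% CO2. AlamarBlue was added for 24 h at 37 °C, with absorbance read at 550 and 630 nm. Duplicates. CC50/72h determined.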

Data set [3] can be described thus: Selectivity index, ratio of CC50 for human THP1 cells to IC50 for Leishmania donovani MHOM/NP/02/BPK282/0c14. Format: toxicity. The following applies: THP-1 cells, read-out: Ratio CC50/IC50. An outline of the steps:
(§1)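 Selectivity index calculated as CC50/72h in Vero (16) or THP-1 (17) cells divided by IC50/72h against L. donovani promastigotes.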

Data set [4] in a line: Selectivity index, ratio of CC50 for African green monkey Vero cells to IC50 for Leishmania donovani MHOM/NP/02/BPK282/0c14. In kind it is toxicity. The settings on record: read-out: Ratio CC50/IC50. An outline of the steps: as §1
Data set [5] has as its system Leishmania donovani. Briefly: Antileishmanial activity against promastigote stage of Leishmania donovani MHOM/NP/02/BPK282/0c14 assessed as parasite growth inhibition after 72 hrs by Alamar blue assay. Format: functional, organism-based. The following applies: MHOM/NP/02/BPK282/0c14, 72 h. In a few lines: (§2)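 Late log/stationary promastigotes were seeded at 10^6/mL in HOMEM with 20% FBS and exposed to compounds at 40–1.6 µM for 72 h at 26 °C, from 8 mM DMSO stocks. AlamarBlue was then added for 24 h at 26 °C, and absorbance was read at 550 and 630 nm. Runs were in duplicate. IC50/72h is the mean of two independent determinations.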

The test system of data set [6] is Leishmania tropica. Briefly: Antileishmanial activity against promastigote stage of Leishmania tropica MHOM/SU/74/K27 assessed as parasite growth inhibition after 72 hrs by Alamar blue assay. Format: functional, organism-based. The settings on record: MHOM/SU/74/K27, 72 h. In a few lines: as §2
Data set [7] can be described thus: Safety index, ratio of test compound CC50 to amphotericin B CC50 for African green monkey Vero cells. In kind it is ADME, cell-based. The settings on record: chlorocebus sabaeus.
Data set [8] has as its system Leishmania major. Nature of the data set: Antileishmanial activity against promastigote stage of Leishmania major MHOM/SU/73/5-ASKH assessed as parasite growth inhibition after 72 hrs by Alamar blue assay. In kind it is functional, organism-based. In a few lines:
as §2

Data set [9] can be described thus: Safety index, ratio of test compound CC50 to amphotericin B CC50 for human THP1 cells. Format: ADME, cell-based. The following applies: THP-1 cells.
Data set [10] concerns Leishmania infantum. Briefly: Antileishmanial activity against promastigote stage of Leishmania infantum MHOM/TN/80/IPT1 assessed as parasite growth inhibition after 72 hrs by Alamar blue assay. The following applies: MHOM/TN/80/IPT1, 72 h. In kind it is functional, organism-based. In a few lines:
as §2

In data set [11] the test system is Leishmania donovani. Nature of the data set: Antileishmanial activity against amastigote stage of Leishmania donovani MHOM/NP/02/BPK282/0c14 infected in human THP1 cells assessed as parasite growth inhibition after 72 hrs by Giemsa staining-based assay. The following applies: MHOM/NP/02/BPK282/0c14, THP-1, 72 h. Format: functional, organism-based. In a few lines: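 THP-1 cells at 10^5 cells/mL differentiated with 0.1 µM PMA for 48 h at 37 °C, 5% CO2, then infected with stationary-phase promastigotes. After 24 h, compounds were added at 40–1.5 µM for 72 h. Wells were Giemsa-stained, and the infectivity index (% infected macrophages × mean amastigotes per macrophage) was counted on ≥100 cells in duplicate cultures. IC50/72h determined.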

A short description of data set [12]: Binding affinity to Leishmania spp. trypanothione reductase by surface plasmon resonance analysis. More on the design: species or system Leishmania sp. In a few lines:
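Recombinant L. infantum TR was amine-coupled to ~2000 RU on a carboxyl sensor chip. Analytes in HBS pH 7.4 + 1% DMSO were given as FastStep serial doubling injections from 1.56 to 100 µM, followed by dissociation after 100 s. A protein-free surface served as control. Sensorgrams are averages of three experiments. KD came from Scatchard plots and a global 1:1 binding fit.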
On the technique in general: In SPR one partner is held on a chip, and binding of the other changes the refractive index at the surface.

Data set [13] relates to Leishmania donovani. Nature of the data set: Antileishmanial activity against promastigote stage of Leishmania donovani MHOM/NP/02/BPK282/0c14 assessed as parasite growth inhibition up to 40 uM after 72 hrs by Alamar blue assay. Format: functional, organism-based. An outline of the steps: as §2

As for `C#CCOc1ccc(C(=O)/C=C/c2ccncc2)c(OCC#C)c1`, the half-maximal cytotoxic concentration (CC50) at 72 h worked out at 11 µM in data set [1] and 10 µM in data set [2]. The selectivity ratio in data set [3] amounted to 1.6; in [4], 1.4. Also, the IC50 in [5] was found to be 7 µM.
Regarding `C#CCOc1ccc(C(=O)/C=C/c2ccc(F)cc2)c(OCC#C)c1`, the IC50 in data set [6] came to 13 µM; in data set [8], 10 µM; in data set [10], 1.6 µM; in [5], 12.5 µM; in data set [11] it was 4.5 µM. Further, the selectivity ratio in [7] turned out to be 3; in data set [3], 48; in [4] it was 48; in [9], 3. Besides, the CC50 at 72 h in data set [1] and in data set [2] was 600 µM each time. Binding in [12] was put at a Kd of 2.4 µM.
Regarding `C#CCOc1ccc(C(=O)/C=C/c2cccnc2)c(OC)c1`, the half-maximal cytotoxic concentration (CC50) at 72 h was 16 µM in [1] and 15 µM in data set [2]. Besides, the selectivity ratio in [3] stood at 1.7; in data set [4] it was 1.6. In addition, in data set [5], the 50% inhibitory concentration (IC50) is 9.5 µM.
In the case of `C#CCOc1ccc(C(=O)/C=C/c2cc(OC)c(OC)c(OC)c2)c(OC)c1`, in [13], the “growth inhibition (GI)” value was “inactive”.
On to `COc1cc(OCC=C(C)C)ccc1C(=O)/C=C/c1ccc(Br)cc1`, for which the CC50 at 72 h worked out at 100 µM in data set [1] and 600 µM in [2]. Moreover, the values for the selectivity ratio in [3] and in data set [4] were 6.3 and 37.5, respectively. In data set [5], the IC50 turned out to be 16 µM.
Turning to `COc1ccc(/C=C/C(=O)c2ccc(OCC=C(C)C)cc2OC)cc1`, the “growth inhibition (GI)” value in data set [13] is “inactive”.
Regarding `COc1cc(OCC=C(C)C)ccc1C(=O)/C=C/c1cccnc1`, the CC50 at 72 h amounted to 40 µM in data set [1] and 22 µM in data set [2]. The values for the selectivity ratio in data set [3] and in data set [4] were 3.8 and 2, respectively. Moreover, the IC50 in data set [5] was determined as 10.5 µM.
Turning to `C#CCOc1ccc(C(=O)/C=C/c2cccnc2)c(O)c1`, the CC50 at 72 h in data set [1] is 25 µM; in data set [2], 40 µM. Also, the values for the selectivity ratio in data set [3] and in data set [4] were 1.4 and 2.3, respectively. In addition, in [5], the concentration for half-maximal inhibition (IC50) amounted to 17.5 µM.
On the same counts, the results for `CC(C)=CCOc1ccc(C(=O)/C=C/c2cccnc2)c(O)c1` are 100 µM, 210 µM, 11.8, 24.7 and 8.5 µM.
For `CC(=O)Oc1cc(OCC=C(C)C)ccc1C(=O)/C=C/c1ccccc1`, the “growth inhibition (GI)” value in [13] is “inactive”.
Regarding `COc1cc(OCC=C(C)C)ccc1C(=O)/C=C/c1ccncc1`, the 50% cytotoxic concentration (CC50) at 72 h in data set [1] and in data set [2] was 16 µM in each case. The selectivity ratio in [3] and in [4] was 1.5 in each case. Moreover, the IC50 in [5] is 10.5 µM.
For `CC(C)=CCOc1ccc(C(=O)/C=C/c2ccncc2)c(O)c1`, the 50% cytotoxic concentration (CC50) at 72 h in data set [1] is 16 µM; in [2], 40 µM. Besides, the selectivity ratio is 3.2 in [3] and 8 in data set [4]. Further, in [5], the IC50 is 5 µM.
As for `C#CCOc1ccc(C(=O)/C=C/c2ccc([N+](=O)[O-])cc2)c(OCC#C)c1`, the “growth inhibition (GI)” value in data set [13] was “inactive”.
For `C#CCOc1ccc(C(=O)/C=C/c2ccc(Br)cc2)c(OC)c1`, the 50% cytotoxic concentration (CC50) at 72 h in [1] and in data set [2] was 100 µM each time. Also, the selectivity ratio in [3] and in [4] was 4.6 each time. For the same compound, the IC50 in data set [5] stood at 21.5 µM.
Take `C#CCOc1ccc(C(=O)/C=C/c2ccc([N+](=O)[O-])cc2)c(OC)c1`: in data set [13], the “growth inhibition (GI)” value was “inactive”.
Take `COc1cc(OCC=C(C)C)ccc1C(=O)/C=C/c1ccc(NC(C)=O)cc1`: in data set [13], the “growth inhibition (GI)” value was “inactive”.
The same measure, in the same setting: the result for `COc1ccc(/C=C/C(=O)c2ccc(OCC=C(C)C)cc2OC)cc1OC` reads “inactive”.
In the case of `COc1cc(OCC=C(C)C)ccc1C(=O)/C=C/c1ccccc1`, the CC50 at 72 h in [1] and in data set [2] was 50 µM in each case. Also, the selectivity ratio in data set [3] and in data set [4] was 3.3 in each case. Moreover, the half-inhibitory concentration (IC50) in data set [5] was found to be 15 µM.
Regarding `C#CCOc1ccc(C(=O)/C=C/c2cccnc2)c(OCC#C)c1`, the CC50 at 72 h in [1] turned out to be 15 µM; in [2] it was 6 µM. The selectivity ratio in data set [3] was 3.8; in data set [4] it was 1.5. The half-inhibitory concentration (IC50) in data set [5] came to 4 µM.
For `C#CCOc1ccc(C(=O)/C=C/c2ccc(Br)cc2)c(OCC#C)c1`, the cytotoxic concentration (CC50) at 72 h in [1] came out at 25 µM; in data set [2], 420 µM. Further, the selectivity ratio in [3] came out at 1.6; in data set [4], 28. The IC50 in data set [5] was determined as 15 µM.
For `C#CCOc1ccc(C(=O)/C=C/c2ccc(OC)cc2)c(OCC#C)c1`, the “growth inhibition (GI)” value in data set [13] is “inactive”.
For `COc1cc(OCC=C(C)C)ccc1C(=O)/C=C/c1ccc(F)cc1`, the “growth inhibition (GI)” value in data set [13] is “inactive”.
On to `CC(C)=CCOc1ccc(C(=O)/C=C/c2ccccc2)c(O)c1`, for which the “growth inhibition (GI)” value in [13] was “inactive”.
On the same count and under the same terms, the value for `C#CCOc1ccc(C(=O)/C=C/c2ccc(OC)c(OC)c2)c(OCC#C)c1` was “inactive”.
Turning to `C[C@@H]1[C@H](O)[C@@H](C)/C=C/C=C/C=C/C=C/C=C/C=C/C=C/[C@H](O[C@@H]2O[C@H](C)[C@@H](O)[C@H](N)[C@@H]2O)C[C@@H]2O[C@](O)(C[C@@H](O)C[C@@H](O)[C@H](O)CC[C@@H](O)C[C@@H](O)CC(=O)O[C@H]1C)C[C@H](O)[C@H]2C(=O)O` [AMPHOTERICIN B], the cytotoxic concentration (CC50) at 72 h in data set [1] and in data set [2] was 200 µM each time. Moreover, the selectivity ratio in data set [3] and in data set [4] was 666 in each case. For the same compound, in data set [5], the IC50 came to 0.3 µM.
As for `C#CCOc1ccc(C(=O)/C=C/c2ccncc2)c(OC)c1`, the values for the cytotoxic concentration (CC50) at 72 h in [1] and in data set [2] were 16 µM and 20 µM, respectively. Moreover, the results for the selectivity ratio in data set [3] and in data set [4] were 4 and 5, respectively. The concentration for half-maximal inhibition (IC50) in data set [5] was determined as 4 µM.
Regarding `C#CCOc1ccc(C(=O)/C=C/c2cc(OC)c(OC)c(OC)c2)c(OCC#C)c1`, the “growth inhibition (GI)” value in [13] is “inactive”.
For the compound `COc1cc(OCC=C(C)C)ccc1C(=O)/C=C/c1cc(OC)c(OC)c(OC)c1`, the CC50 at 72 h in data set [1] turned out to be 25 µM; in [2], 40 µM. For the same compound, the selectivity ratio was 2.3 in [3] and 3.6 in data set [4]. The concentration for half-maximal inhibition (IC50) in [5] was determined as 11 µM.
With `CC(C)=CCOc1ccc(C(=O)/C=C/c2ccccc2)c(OCC=C(C)C)c1`, the “growth inhibition (GI)” value in [13] is “inactive”.
Turning to `C#CCOc1ccc(C(=O)/C=C/c2ccc(OC)c(OC)c2)c(OC)c1`, the “growth inhibition (GI)” value in data set [13] is “inactive”.
Turning to `COc1cc(OCC=C(C)C)ccc1C(=O)/C=C/c1ccco1`, the “growth inhibition (GI)” value in [13] is “inactive”.
